# In PMC9716449 (International Journal of Tryptophan Research : IJTR, 2022):
# “Also recorded” adds a separate entry of the source.
# Experiments:
# [1] = test system: A172 cells expressing IDO1 and TDO; assay: Kyn production in A172 cells expressing IDO1 and TDO by IFN-γ stimulation; assay type: cell-based, human; details: IFN-γ 10 ng/mL; 524 μM L-Trp, 24 hours
# Outline: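 A172 cells, grown 24 h after seeding, were given test compound 1 h before co-addition of L-Trp (final 524 μM) and IFN-γ (final 10 ng/mL) to express IDO1 and TDO. After 24 h, Kyn was quantified by Ehrlich reaction (CCl₃COOH plus p-dimethylaminobenzaldehyde in acetic acid) at 460 nm. IFN-γ-stimulated, DMSO-treated cells served as control. Triplicates; 3 independent experiments.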
# rhIDO1 = rhIDO1 (Homo sapiens, UniProt P14902); assay: Enzyme assay; assay type: biochemical; details: read-out: IC50 value on rhIDO1; cell-free; 200 μM L-Trp
# rhTDO [2] = biological target: T1, rhTDO (Homo sapiens, UniProt P48775); assay: Kinetics analysis; assay type: biochemical; details: Lineweaver-Burk plot; 680C91 0.5 and 1 μM, PVZB3001 1 and 2 μM
# Outline: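 Mode of inhibition was taken from Lineweaver–Burk plots of the recombinant human enzyme, plotting inverse initial rate against inverse L-Trp concentration with or without test compound. DMSO served as control.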
# A172 (TDO) = assay: Cell-based Kyn production assay in A172 cells; set-up: species or system human; details: A172 cells expressing TDO
# Outline: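 TDO-dependent Kyn production: A172 cells were seeded and grown 24 h, exposed to test compound for 1 h, then given L-Trp (final 524 μM) without cytokine and cultured 24 h. Kyn was detected by Ehrlich reaction, adding aqueous 7% CCl₃COOH mixed 2:5 with 2% p-dimethylaminobenzaldehyde in acetic acid, and absorbance read at 460 nm. Triplicate samples; 3 independent experiments.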
# TDO [3] = assay: TDO mRNA expression in A172 cells; assay type: cell-based, human; details: for TDO expression: mRNA and Western blot (Supplemental Figure 2)
# NK-92MI cells [4] = assay: NK-92MI viability after addition of Kyn; assay type: cell-based, human; details: 72 h after addition of Kyn
# NK-92MI cells [5] = assay: Granzyme B production assay in NK-92MI; assay type: cell-based, human; details: NK-92MI treated with Kyn 72 h, then 5.5 h fresh medium; ELISA
# Outline: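 NK-92MI cells were pre-cultured for 72 h with Kyn, then moved to fresh medium without Kyn for 5.5 h. Culture supernatant was collected and granzyme B quantified with a human granzyme B ELISA following the kit protocol.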
# CT26-Ido1 tumors = assay: Antitumor activity in mice bearing CT26-Ido1 tumors; assay type: in vivo, mouse; details: oral, 50.0 mg/kg
# Outline: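 Female BALB/c mice (6 weeks) received 1 × 10⁵ CT26-Ido1 cells s.c. in the right and left dorsal regions. On day 6 they were randomised (n = 8) to vehicle or 12.5, 25 or 50 mg/kg p.o. once daily. Caliper diameters were taken every 2 days to day 14, with V = (W² × L)/2. Tumours were weighed on day 14 and %IR was taken from mean tumour weights versus vehicle. Body weight every 2 days was expressed relative to day 1. Tumour Kyn and Trp were measured by ELISA after dissociation in PBS.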
# rhTDO [6] = biological target: T1, rhTDO; assay: Enzyme assay; assay type: biochemical
# ERK1/2 = assay: Western blot of ERK1/2 phosphorylation in A172 cells; assay type: cell-based, human
# Outline: (§1)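 Cells were lysed in RIPA buffer with protease inhibitors. Lysate (20–30 μg protein/lane) was separated by polyacrylamide gel electrophoresis and transferred to PVDF. Membranes were blocked with 5% skim milk or a signal-enhancing blocking reagent, then probed with primary antibody overnight at 4°C and secondary antibody 1 h at room temperature. Bands were visualised by ECL imaging.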
# TDO [7] = assay: Western blot of TDO protein in A172 cells; assay type: cell-based, human; details: at 1000 nM
# Outline: as §1
# A172 cells = assay: Cell viability assay; assay type: cell-based, human
# Outline: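 A172 cells were seeded and grown 24 h, then given test compound for 1 h before L-Trp (final 524 μM), with no IFN-γ. After 24 h of culture, WST-8 was added for 40–60 min at 37°C and absorbance read at 450 nm. Triplicate samples; 3 independent experiments.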
# T1 sequence (P48775 whole entry): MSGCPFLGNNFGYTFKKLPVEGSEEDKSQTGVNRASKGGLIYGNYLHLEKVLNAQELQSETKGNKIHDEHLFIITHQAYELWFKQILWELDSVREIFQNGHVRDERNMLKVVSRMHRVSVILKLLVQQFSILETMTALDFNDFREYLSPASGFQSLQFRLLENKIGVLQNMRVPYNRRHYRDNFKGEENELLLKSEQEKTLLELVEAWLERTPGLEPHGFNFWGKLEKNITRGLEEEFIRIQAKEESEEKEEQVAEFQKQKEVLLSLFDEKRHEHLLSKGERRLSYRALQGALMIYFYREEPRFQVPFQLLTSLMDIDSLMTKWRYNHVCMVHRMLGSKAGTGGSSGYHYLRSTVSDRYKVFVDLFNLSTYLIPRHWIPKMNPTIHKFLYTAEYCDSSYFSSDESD
# Chain of rhIDO1 (P14902 whole entry): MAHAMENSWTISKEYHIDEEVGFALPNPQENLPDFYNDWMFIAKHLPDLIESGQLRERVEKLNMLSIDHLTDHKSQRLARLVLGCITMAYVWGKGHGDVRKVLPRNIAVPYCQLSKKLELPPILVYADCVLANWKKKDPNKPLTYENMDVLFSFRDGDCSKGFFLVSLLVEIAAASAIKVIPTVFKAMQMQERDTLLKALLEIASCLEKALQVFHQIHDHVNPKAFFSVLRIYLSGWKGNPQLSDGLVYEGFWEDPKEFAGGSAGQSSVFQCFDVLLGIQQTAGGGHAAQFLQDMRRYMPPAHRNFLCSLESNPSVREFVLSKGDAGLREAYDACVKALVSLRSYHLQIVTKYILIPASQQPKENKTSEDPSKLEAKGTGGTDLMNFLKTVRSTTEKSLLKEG
smiles,measurement,setting,value
Fc1ccc2c(/C=C/c3cccnc3)c[nH]c2c1 [680C91],Kyn production in A172 cells expressing both IDO1 and TDO (in words),[1],decreased Kyn production; also recorded: Partial inhibition of Kyn production
same,IC50,rhIDO1,> 10 µM
same,Inhibition pattern against TDO,rhTDO [2],competitive inhibition
same,Kyn production in A172 cells (in words),A172 (TDO),reduced
Cc1cc(C(=O)NOCCO)c(Nc2ccc(I)cc2F)n(C)c1=O [AZD8330],TDO expression,TDO [3],reduction of TDO expression
same,Kyn production in A172 cells (in words),A172 (TDO),attenuated Kyn production
"Nc1ccccc1C(=O)CC(N)C(=O)O (stereo not shown) [Kyn, Kynurenine]",Viability of NK-92MI cells,NK-92MI cells [4],reduced
same,Granzyme B production,NK-92MI cells [5],reduced
Cn1c(=O)c(F)c(Nc2ccc(I)cc2F)c2c(=O)n(C[C@@H](O)CO)cnc21 [TAK-733],TDO expression,TDO [3],reduction of TDO expression
same,Kyn production in A172 cells (in words),A172 (TDO),attenuated Kyn production
NS(=O)(=O)NCCNc1nonc1C(=NO)Nc1ccc(F)c(Br)c1 [epacadostat],Antitumor effect,CT26-Ido1 tumors,moderate effect without statistical significance
same,Enzymatic activity of TDO,rhTDO [6]; at 1 μM or higher concentrations,inhibited the enzymatic activity of TDO
same,Kyn production in A172 cells expressing both IDO1 and TDO (in words),[1],decreased Kyn production; also recorded: inhibited Kyn production more effectively
CC(=O)Nc1cccc(-n2c(=O)n(C3CC3)c(=O)c3c(Nc4ccc(I)cc4F)n(C)c(=O)c(C)c32)c1 [trametinib],ERK1/2 phosphorylation,ERK1/2,inhibition of ERK1/2 phosphorylation
same,Inhibitory activity against rhTDO (in words),rhTDO [6]; cell-free assay,did not inhibit
same,TDO mRNA expression,TDO [3]; at 100 nM,downregulated
same,TDO protein expression,TDO [7],downregulated
same,Cell viability of A172 cells (in words),A172 cells,without reducing cell viability
same,Kyn production in A172 cells (in words),A172 (TDO),decreased Kyn production in a dose-dependent manner
